Assay results as given in ChEMBL document CHEMBL4354865 (J Med Chem, 2020).
pIC50: −log10 of the molar value. Activity calls are given as the source filed them. The calls are words filed in the database; no cut-off is given here.

Key:
[1] = target: T1, Indoleamine 2,3-dioxygenase 1 (Homo sapiens, UniProt P14902); assay: Inhibition of IDO1 in IFNgamma-stimulated human MCF7 cells assessed as reduction in L-Kyn level measured after 48 hrs by HPLC analysis; format: cell-based
Target sequence in this assay (P14902 whole entry): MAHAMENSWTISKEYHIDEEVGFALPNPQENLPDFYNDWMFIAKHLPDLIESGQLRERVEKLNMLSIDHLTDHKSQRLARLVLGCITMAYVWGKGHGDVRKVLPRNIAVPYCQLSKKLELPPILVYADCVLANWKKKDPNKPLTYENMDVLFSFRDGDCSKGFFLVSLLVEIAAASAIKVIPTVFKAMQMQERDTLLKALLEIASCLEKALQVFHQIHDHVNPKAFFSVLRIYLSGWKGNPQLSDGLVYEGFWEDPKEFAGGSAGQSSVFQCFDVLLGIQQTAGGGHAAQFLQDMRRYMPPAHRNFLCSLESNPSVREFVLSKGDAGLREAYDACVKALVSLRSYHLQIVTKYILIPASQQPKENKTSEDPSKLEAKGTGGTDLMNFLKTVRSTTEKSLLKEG

[2] = Metabolic stability in CD-1 mouse liver microsomes assessed as parent compound remaining at 50 uM measured after 1 hr in presence of NADPH generating system by UV-LC/MS analysis; format: ADME, Microsome; details: read-out: Stability
Outline: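 Mouse liver microsomes activated with NADPH. Residual parent compound was measured after 1 h incubation.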

[3] = target: Indoleamine 2,3-dioxygenase 1 (Mus musculus, UniProt P28776); assay: Inhibition of mouse IDO1 transfected in P815 cells assessed as reduction in L-Kyn level measured after 16 hrs by HPLC analysis; format: cell-based
Sequence of Indoleamine 2,3-dioxygenase 1 (Mus musculus, UniProt P28776) (P28776 whole entry): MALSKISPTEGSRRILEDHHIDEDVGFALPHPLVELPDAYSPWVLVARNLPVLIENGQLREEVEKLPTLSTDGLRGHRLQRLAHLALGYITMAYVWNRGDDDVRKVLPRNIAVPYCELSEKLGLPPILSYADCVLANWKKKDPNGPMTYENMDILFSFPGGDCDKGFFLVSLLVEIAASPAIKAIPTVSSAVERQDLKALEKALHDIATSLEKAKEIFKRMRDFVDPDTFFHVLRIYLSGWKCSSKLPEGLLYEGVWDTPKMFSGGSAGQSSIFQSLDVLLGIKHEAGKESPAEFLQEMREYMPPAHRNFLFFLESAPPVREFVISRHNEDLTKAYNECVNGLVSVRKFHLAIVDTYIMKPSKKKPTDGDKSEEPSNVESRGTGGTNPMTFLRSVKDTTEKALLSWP
Outline: (§1)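 P815 mastocytoma cells stably expressing mouse IDO1 (P1.IDO1) or TDO (P1.TDO) were treated with serial dilutions for 16 h. L-Kyn secreted into the culture supernatant was quantified by HPLC, and an IC50 was determined in each line.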

[4] = system: Mus musculus; assay: In vivo inhibition of IDO1 in BALB/c mouse assessed as reduction in L-kyn level at 10 mg/kg, iv measured up to 8 hrs by LC-HRMS analysis
[5] = Cmax in BALB/c mouse at 10 mg/kg, iv by LC-MS analysis; format: ADME, organism-based; set-up: dose 10 mg/kg, route intravenous; details: in vivo
Outline: (§2)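 Mice received a single i.v. dose of 10 mg/kg. Serial blood samples were taken and PK parameters derived, including half-life, clearance, volume of distribution and Cmax.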

[6] = species on record: Mus musculus; assay: Selectivity ratio of IC50 for inhibition of mouse TDO transfected in P815 cells to IC50 for inhibition of mouse IDO1 transfected in P815 cells; format: cell-based; outline: as §1
[7] = target: T1, Indoleamine 2,3-dioxygenase 1; assay: Selectivity ratio of IC50 for IDO1 in IFNgamma-stimulated human DAN-G cells to IC50 for IDO1 in IFNgamma-stimulated human A375 cells
Target sequence in this assay (P14902 whole entry, looked up): as the sequence (P14902 whole entry) above

[8] = Drug metabolism in CD-1 mouse liver microsomes assessed as benzimidazole oxidation at 50 uM measured after 1 hr by LC-HRMS analysis; format: ADME, Microsome
[9] = Half life in BALB/c mouse at 10 mg/kg, iv by LC-MS analysis; format: ADME, organism-based; details: in vivo; outline: as §2
[10] = target: T1, Indoleamine 2,3-dioxygenase 1; assay: Inhibition of IDO1 in IFNgamma-stimulated human A375 cells assessed as reduction in L-Kyn level measured after 48 hrs by HPLC analysis
Target sequence in this assay (P14902 whole entry): as above

[11] = Inhibition of CYP450 in rat liver microsomes assessed as reduction in aminopyrine N-demethylase activity preincubated for 3 mins followed by NADPH addition and measured after 15 mins by iodometric titration method; format: ADME; details: rat, microsomes, 0.25 h
Outline: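 CYP inhibition read by aminopyrine N-demethylase activity, with IC50 determined from concentration–response curves. Ketoconazole (CYP3A inhibitor) served as reference.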

[12] = Cytotoxicity against human A375 cells assessed as cell viability at 1 uM measured after 48 hrs by MTT assay relative to control; format: cell-based, A-375; details: read-out: Activity
Outline: (§3)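 A375 cells, unstimulated or stimulated with recombinant human IFN-γ, were left untreated or treated with 1 µM compound for 48 h. L-Kyn was measured by HPLC and cell viability was assessed.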

[13] = Volume of distribution in BALB/c mouse at 10 mg/kg, iv by LC-MS analysis; format: ADME, organism-based; details: in vivo; outline: as §2
[14] = target: Tryptophan 2,3-dioxygenase (Mus musculus, UniProt P48776); assay: Inhibition of mouse TDO transfected in P815 cells assessed as reduction in L-Kyn level measured after 16 hrs by HPLC analysis; format: cell-based; outline: as §1
Sequence of Tryptophan 2,3-dioxygenase (P48776 whole entry): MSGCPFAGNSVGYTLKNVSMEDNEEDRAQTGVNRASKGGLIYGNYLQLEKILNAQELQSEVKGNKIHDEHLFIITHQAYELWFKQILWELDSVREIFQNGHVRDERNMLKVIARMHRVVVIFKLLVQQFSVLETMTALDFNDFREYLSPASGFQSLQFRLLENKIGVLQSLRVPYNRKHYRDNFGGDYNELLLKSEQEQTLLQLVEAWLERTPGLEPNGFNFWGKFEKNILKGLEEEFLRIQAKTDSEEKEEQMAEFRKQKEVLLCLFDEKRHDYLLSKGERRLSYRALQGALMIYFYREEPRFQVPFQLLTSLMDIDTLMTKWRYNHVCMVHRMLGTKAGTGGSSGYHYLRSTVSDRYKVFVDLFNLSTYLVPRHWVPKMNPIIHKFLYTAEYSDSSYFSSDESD

[15] = Drug metabolism in CD-1 mouse liver microsomes assessed as oxidative N-dealkylation at 50 uM measured after 1 hr by LC-HRMS analysis; format: ADME, Microsome
[16] = system: Monocyte; assay: Cytotoxicity against PDAC patient derived monocytes assessed as reduction in cell viability at 30 uM measured after 24 hrs by Annexin-V APC/7-AAD staining based flow cytometric analysis; details: human
Outline: (§4)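 Monocytes from healthy donors (n=3) and from PDAC patients (n=3) were treated for 24 h, with DMSO as control. Viability was normalized to untreated cells. Healthy-donor cells received a range of concentrations; PDAC cells received 30 µM.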

[17] = system: Monocyte; assay: Effect on anti-CD3/anti-CD28-stimulated CD3+T cell proliferation in PDAC patient derived non-suppressive monocytes co-cultured with human PBMC at 30 uM preincubated for 4 days followed by co-culturing of monocytes and measured after 24 hrs by flow cytometric analysis; format: cell-based
Outline: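 PDAC patient monocytes (suppressive or non-suppressive) were pre-treated with 30 µM compound or DMSO, then co-cultured for 4 days with Cell Trace-labelled activated CD3+ T cells. T-cell proliferation was read from proliferation peaks and normalized to activated T cells cultured without myeloid cells. Data are mean ± SEM; Mann-Whitney test.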

[18] = Metabolic stability in CD-1 mouse liver microsomes assessed as parent compound remaining at 50 uM measured after 1 hr in presence of NADPH by UV-LC/MS analysis
[19] = target: T1, Indoleamine 2,3-dioxygenase 1; assay: Inhibition of IDO1 in IFNgamma-stimulated human A375 cells assessed as reduction in L-Kyn level at 1 uM measured after 48 hrs by HPLC analysis relative to control; outline: as §3
Target sequence in this assay (P14902 whole entry, looked up): as the sequence (P14902 whole entry) above

[20] = target: T1, Indoleamine 2,3-dioxygenase 1; assay: Inhibition of IDO1 in IFNgamma-stimulated human DAN-G cells assessed as reduction in L-Kyn level measured after 48 hrs by HPLC analysis; format: cell-based
Target sequence in this assay (P14902 whole entry): as above

[21] = system: Monocyte; assay: Cytotoxicity against human monocytes assessed as reduction in cell viability at 30 uM measured after 24 hrs by Annexin-V APC/7-AAD staining based flow cytometric analysis; outline: as §4
[22] = target: T1, Indoleamine 2,3-dioxygenase 1; assay: Inhibition of IDO1 in PDAC patient derived suppressive monocytes co-cultured with human PBMC assessed as reduction in anti-CD3/anti-CD28-stimulated CD3+T cell proliferation at 30 uM preincubated for 4 days followed by co-culturing of monocytes and measured after 24 hrs by flow cytometric analysis
Target sequence in this assay (P14902 whole entry, looked up): as the sequence (P14902 whole entry) above

- pIC50 [1]: 7.08
- remaining at 1 h, 50 µM [2]: 65%
- pIC50 [3]: 8.03
- Cmax [5]: 2680 ng/mL
- Ratio IC50 [7]: 1.9
- Drug metabolism [8]: Metabolite_Detected
- t1/2 [9]: 39 min
- pIC50 [10]: 7.14
- inhibition (INH) [11]: Not Active
- Vd [13]: 6.6 L/kg
- pIC50 [14]: 4.88
- Drug metabolism [15]: Metabolite_Detected
- remaining at 1 h, 50 µM [18]: 65%
- inhibition [19]: 94%
- pIC50 [20]: 6.85
- inhibition [22]: Active
Structure (SMILES): O=C(NCc1cccc(Cn2cnc3ccccc32)c1)c1cc2ccccc2[nH]1
- inhibition [4]: Active
- Ratio IC50 [6]: > 1000
- viability at 48 h, 1 µM [12]: 99%
- Activity [16]: Non-Toxic
- Activity [17]: Non-Toxic
- Activity [21]: Non-Toxic
